Series [1] relates to Plasmodium falciparum. Nature of the series: In vitro antimalarial activity for DHFR mutant, chloroquine and pyrimethamine-resistant Plasmodium falciparum W2.
Series [2] deals with Plasmodium falciparum. The series can be described thus: In vitro antimalarial activity for DHFR wild-type, chloroquine and pyrimethamine-sensitive Plasmodium falciparum D6. It is filed as functional, organism-based. An outline of the steps:
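[3H]-hypoxanthine incorporation assay in folate-free medium. Two-fold dilutions; range 5000 (or 2500) ng/mL to 5 pg/mL for parent biguanides, 5 ng/mL to 5 fg/mL for dihydrotriazine metabolites. DMSO ≤0.002%. 37 °C under 90% N2/5% CO2/5% O2; label added at 48 h, harvest at 72 h, scintillation counting. Triplicate on three occasions; IC50 by sigmoid nonlinear regression versus drug-free controls.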

Series [3] can be described thus: Maximum velocity against human liver microsomes; (n=6). It is filed as ADME, Microsome. An outline of the steps: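 Pooled human liver microsomes, 1 mg/mL, in NADPH regenerating buffer (1.25 mM βNADP+, 3.3 mM glucose-6-phosphate, 3.3 mM MgCl2). Mix preincubated 5 min at 37 °C, then started with glucose-6-phosphate dehydrogenase (1 unit/mL final). Substrate at 25–500 µM, 90 min at 37 °C. Stopped with ice-cold acetonitrile containing internal standard. Dihydrotriazine metabolite quantified by LC-MS/MS against synthetic standard curves. Vmax from Michaelis–Menten nonlinear fit using only ≤200 µM data, n=6.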

IC50 and Vmax data for 18 compounds are collected here from ChEMBL document CHEMBL1143593, “In vitro metabolism of phenoxypropoxybiguanide analogues in human liver microsomes to potent antimalarial dihydrotriazines” (J Med Chem, 2005).

≈ marks a conversion by molar mass, not a printed value.

As usually defined, the IC50 is the concentration that inhibits the measured activity by half. A lower IC50 goes with inhibition by little substance. As to `CC1(C)N=C(N)N=C(N)N1OCCCOc1ccc(C(F)(F)F)cc1`, the IC50 came out at 0.063 ng/mL (≈ 0.175 nM) with Plasmodium falciparum [1] and 0.01 ng/mL (≈ 0.0278 nM) in the series with Plasmodium falciparum [2].
The term Vmax denotes the top rate of the reaction or transport when substrate is in excess. On to `CC(C)/N=C(N)/N=C(/N)NOCCCOc1ccccc1OC(F)(F)F`, for which, in series [3], the Vmax is recorded as 13.3 nmol/min/mg. Further, the IC50 is above 5000 ng/mL in the series on Plasmodium falciparum [1] and above 2500 ng/mL with Plasmodium falciparum [2].
For `CC(C)NC(=N)NC(=N)NOCCCOc1ccc(Cl)c(Cl)c1`, the maximum rate (Vmax) in series [3] is given as 27.7 nmol/min/mg. Also, the IC50 in the series on Plasmodium falciparum [1] was 2550 ng/mL (≈ 7040 nM); with Plasmodium falciparum [2], 845 ng/mL (≈ 2330 nM).
`CCc1nc(N)nc(N)c1-c1ccc(Cl)cc1` [PYRIMETHAMINE]: the IC50 in the series on Plasmodium falciparum [1] came to 130 ng/mL (≈ 523 nM); with Plasmodium falciparum [2], 1.2 ng/mL (≈ 4.82 nM).
`CC1(C)N=C(N)N=C(N)N1OCCCOc1ccc(OC(F)(F)F)cc1Cl`: the results for the IC50 with Plasmodium falciparum [1] and with Plasmodium falciparum [2] were 0.031 ng/mL (≈ 0.0756 nM) and 0.01 ng/mL (≈ 0.0244 nM), respectively.
Turning to `N=C(NOCCCOc1ccc(OC(F)(F)F)cc1)NC(=N)NC1CC1`, the figures for the IC50 with Plasmodium falciparum [1] and with Plasmodium falciparum [2] were above 5000 ng/mL and above 2500 ng/mL, respectively.
Take `CC(C)NC(=N)NC(=N)NOCCCOc1cc(Cl)c(Cl)cc1Cl`: the Vmax in series [3] is given as 11.6 nmol/min/mg. The IC50 in the series with Plasmodium falciparum [1] was found to be 3790 ng/mL (≈ 9540 nM); with Plasmodium falciparum [2] it was 877 ng/mL (≈ 2210 nM).
Taken in the same sequence, the figures for `CC(C)/N=C(N)/N=C(/N)NOCCCOc1ccc(OCC(F)(F)F)cc1` were 18.7 nmol/min/mg, above 5000 ng/mL and above 2500 ng/mL.
As to `CC1(C)N=C(N)N=C(N)N1OCCCOc1ccc(OC(F)(F)F)cc1`, the IC50 in the series on Plasmodium falciparum [1] stood at 0.052 ng/mL (≈ 0.139 nM); in the series with Plasmodium falciparum [2], 0.01 ng/mL (≈ 0.0266 nM).
Take `CC1(C)N=C(N)N=C(N)N1OCCCOc1cc(Cl)c(Cl)cc1Cl`: the IC50 with Plasmodium falciparum [1] came to 0.016 ng/mL (≈ 0.0405 nM); in the series on Plasmodium falciparum [2], 0.02 ng/mL (≈ 0.0507 nM).
As to `CC1(C)N=C(N)N=C(N)N1OCCCOc1ccc(Cl)c(Cl)c1`, the figures for the IC50 in the series on Plasmodium falciparum [1] and in the series with Plasmodium falciparum [2] were 0.028 ng/mL (≈ 0.0777 nM) and 0.009 ng/mL (≈ 0.025 nM), respectively.
Regarding `CC(C)/N=C(N)/N=C(/N)NOCCCOc1ccc(C(F)(F)F)cc1Cl`, in series [3], the Vmax is reported as 15.4 nmol/min/mg. Besides, the IC50 was above 5000 ng/mL in the series on Plasmodium falciparum [1] and 2230 ng/mL (≈ 5640 nM) in the series with Plasmodium falciparum [2].
The like results for `[H]/N=C(\N/C(=N/[H])Nc1ccc(Cl)cc1)NC(C)C` [PROGUANIL] were, in that order, 19.6 nmol/min/mg, above 5000 ng/mL and above 5000 ng/mL.
Regarding `CC1(C)N=C(N)N=C(N)N1OCCCOc1ccc(OCC(F)(F)F)cc1Cl`, the values for the IC50 in the series on Plasmodium falciparum [1] and in the series on Plasmodium falciparum [2] were 0.081 ng/mL (≈ 0.191 nM) and 0.022 ng/mL (≈ 0.0519 nM), respectively.
As for `CC(C)NC(=N)NC(=N)NOCCCOc1ccc(OC(F)(F)F)cc1`, the Vmax in series [3] is 13.5 nmol/min/mg. For the same compound, the IC50 with Plasmodium falciparum [1] was above 5000 ng/mL; in the series on Plasmodium falciparum [2] it was above 2500 ng/mL.
Consider `CC1(C)N=C(N)N=C(N)N1OCCCOc1ccccc1OC(F)(F)F`, for which the results for the IC50 in the series on Plasmodium falciparum [1] and with Plasmodium falciparum [2] were 0.053 ng/mL (≈ 0.141 nM) and 0.022 ng/mL (≈ 0.0586 nM), respectively.
On to `CC1(C)N=C(N)N=C(N)N1c1ccc(Cl)cc1` [CYCLOGUANIL], for which the figures for the IC50 with Plasmodium falciparum [1] and in the series on Plasmodium falciparum [2] were above 2.5 ng/mL and 0.328 ng/mL (≈ 1.3 nM), respectively.
`CC(C)/N=C(N)/N=C(/N)NOCCCOc1ccc(C(F)(F)F)cc1`: the Vmax in series [3] worked out at 10.8 nmol/min/mg. The IC50 in the series on Plasmodium falciparum [1] is above 5000 ng/mL; with Plasmodium falciparum [2], above 2500 ng/mL.
